Data published in ChEMBL document CHEMBL1773017, “The identification of 4,7-disubstituted naphthoic acid derivatives as UDP-competitive antagonists of P2Y14” (Bioorg Med Chem Lett, 2011).

Assays:
P2Y purinoceptor 14 = target: T1, P2Y purinoceptor 14 (Mus musculus, UniProt Q9ESG6); assay: Antagonist activity at mouse P2Y14 receptor expressed in HEK293 cells assessed as calcium flux by FLIPR assay; format: functional, cell-based
T1 sequence (Q9ESG6 whole entry): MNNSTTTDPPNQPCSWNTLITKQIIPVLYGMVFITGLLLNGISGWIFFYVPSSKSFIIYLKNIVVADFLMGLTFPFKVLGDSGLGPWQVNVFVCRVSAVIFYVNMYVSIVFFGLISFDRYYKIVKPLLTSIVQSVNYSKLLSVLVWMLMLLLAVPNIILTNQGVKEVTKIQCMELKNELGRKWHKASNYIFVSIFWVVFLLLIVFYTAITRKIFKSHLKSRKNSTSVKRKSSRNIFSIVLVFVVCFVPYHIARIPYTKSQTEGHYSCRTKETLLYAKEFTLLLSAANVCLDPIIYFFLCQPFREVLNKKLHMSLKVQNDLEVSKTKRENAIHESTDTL

[1] = Antagonist activity at chimpanzee P2Y14 receptor expressed in HEK293 cells assessed as calcium flux by FLIPR assay; format: functional, cell-based; conditions: Pan troglodytes
[2] = Displacement of [3H]-UDP from chimpanzee P2Y14 receptor expressed in HEK293 cells; format: cell-based, Pan troglodytes
[3] = Metabolic stability in C57BL/6 mouse Hepatocyte assessed as parent compound remaining at 20 uM after 2 hrs; format: ADME, cell-based; conditions: hepatocytes, read-out: Stability
Method in brief: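 Hepatocytes were isolated from mouse liver by two-step perfusion with 50 U/mL collagenase. Compound was incubated with the hepatocytes for 2 h, and metabolic stability was read out as the percentage of parent drug remaining.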

[4] = Oral bioavailability in C57BL/6 mouse at 50 mg/kg, po administered in 5% Tween-80; format: ADME, organism-based; conditions: in vivo
Method in brief: (§1)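 C57BL/6 mice were dosed orally at 50 mg/kg (one analog at 25 mg/kg) in 5% Tween-80. They were also dosed intravenously at 2 mg/kg in 60% PEG-200. Oral bioavailability, half-life and intrinsic clearance come from these dosings.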

Mus musculus [5] = assay: Intrinsic clearance in C57BL/6 mouse at 2 mg/kg, iv administered in 60% PEG-200; format: ADME, organism-based; parameters: dose 2 mg/kg, route intravenous; conditions: in vivo; method in brief: as §1
[6] = Half life in C57BL/6 mouse at 50 mg/kg, po and 2 mg/kg, iv; format: ADME, organism-based; conditions: in vivo; method in brief: as §1
[7] = Cmax in C57BL/6 mouse at 50 mg/kg, po administered in 5% Tween-80; format: ADME, organism-based; parameters: dose 50 mg/kg, route oral; conditions: in vivo; method in brief: as §1
Mus musculus [8] = assay: Drug metabolism in Mrp2 (-/-) mouse assessed as (2S,3S,4S,5R,6S)-6-(7-(4-fluoro-2,6-dimethylbenzyloxy)-4-(thiophen-3-yl)-2-naphthoyloxy)-3,4,5-trihydroxytetrahydro-2H-pyran-2-carboxylic acid recovery in bile at 2 mg/kg, po up to 24 hrs; conditions: in vivo
[9] = Oral bioavailability in C57BL/6 mouse at 25 mg/kg, po administered in 5% Tween-80; format: ADME, organism-based; conditions: in vivo; method in brief: as §1
[10] = Cmax in C57BL/6 mouse at 25 mg/kg, po administered in 5% Tween-80; format: ADME, organism-based; parameters: dose 25 mg/kg, route oral; conditions: in vivo; method in brief: as §1

| Structure (SMILES) | IC50 (P2Y purinoceptor 14) | IC50 [1] | Ki [2] | remaining at 2 h, 20 µM [3] | bioavailability [4] | CL (Mus musculus [5]) | half-life [6] | Cmax [7] | Activity (Mus musculus [8]) | bioavailability [9] | Cmax [10] |
| --- | --- | --- | --- | --- | --- | --- | --- | --- | --- | --- | --- |
| O=C(O)c1cc(-c2ccccc2)c2ccc(OCc3ccccc3)cc2c1 | 3500 nM | 3500 nM | 160 nM | – | – | – | – | – | – | – | – |
| COc1ccc2c(-c3ccccc3)cc(C(=O)O)cc2c1 | – | – | 4000 nM | – | – | – | – | – | – | – | – |
| O=C(O)c1cc(-c2ccccc2)c2ccc(Oc3ccccc3)cc2c1 | 4900 nM | 4100 nM | 1500 nM | – | – | – | – | – | – | – | – |
| O=C(O)c1ccc(COc2ccc3c(-c4ccccc4)cc(C(=O)O)cc3c2)cc1 | > 13000 nM | > 40000 nM | – | – | – | – | – | – | – | – | – |
| O=C(O)c1cc(-c2ccccc2)c2ccc(OCc3c(Cl)cccc3Cl)cc2c1 | 190 nM | 91 nM | 29 nM | – | – | – | – | – | – | – | – |
| Cc1cccc(C)c1COc1ccc2c(-c3ccccc3)cc(C(=O)O)cc2c1 | 110 nM | 41 nM | 42 nM | – | – | – | – | – | – | – | – |
| Cc1cccc(C)c1OCc1ccc2c(-c3ccccc3)cc(C(=O)O)cc2c1 | 2100 nM | 1500 nM | 340 nM | – | – | – | – | – | – | – | – |
| Cc1cccc(C)c1COc1ccc2ccc(C(=O)O)cc2c1 | 13000 nM | 6500 nM | – | – | – | – | – | – | – | – | – |
| Cc1cccc(C)c1COc1ccc2c(OCc3ccccc3)cc(C(=O)O)cc2c1 | 110 nM | 89 nM | 21 nM | – | – | – | – | – | – | – | – |
| Cc1cccc(C)c1COc1ccc2c(-c3ccsc3)cc(C(=O)O)cc2c1 | 26 nM | 6 nM | 16 nM | – | – | – | – | – | – | – | – |
| Cc1cc(F)cc(C)c1COc1ccc2c(-c3ccsc3)cc(C(=O)O)cc2c1 | 14 nM | 4 nM | 14 nM | 8% | 12% | 7.1 mL/min/kg | 2.7 h | 23 µM | > 99% | – | – |
| O=C(O)c1cc(-c2ccsc2)c2ccc(-c3ccc(OC(F)(F)F)cc3)cc2c1 | 54 nM | 14 nM | 29 nM | 62% | – | 18 mL/min/kg | 1.1 h | – | – | 92% | 18 µM |
| O=C(O)c1cc2cc(-c3ccc(OC(F)(F)F)cc3)ccc2c(-c2ccsc2)c1F | 380 nM | 110 nM | 110 nM | 85% | 129% | 3.3 mL/min/kg | 4.3 h | 89 µM | – | – | – |
| O=C(O)c1cc2cc(-c3ccc(OC(F)(F)F)cc3)ccc2c(-c2ccsc2)c1O | 1300 nM | 490 nM | 170 nM | 93% | – | 7.6 mL/min/kg | 13 h | 34 µM | – | – | – |
| O=C(O)c1cc(-c2cscc2C(O)(C(F)(F)F)C(F)(F)F)c2ccc(-c3ccc(OC(F)(F)F)cc3)cc2c1 | 350 nM | 91 nM | 54 nM | 91% | 45% | 1.9 mL/min/kg | 4.1 h | 37 µM | – | – | – |
| CS(=O)(=O)c1cscc1-c1cc(C(=O)O)cc2cc(-c3ccc(OC(F)(F)F)cc3)ccc12 | – | 86 nM | 32 nM | 16% | 4% | 3.7 mL/min/kg | 3.2 h | 16 µM | – | – | – |
| CS(=O)(=O)c1ccc(-c2cc(C(=O)O)cc3cc(-c4ccc(C(F)(F)F)cc4)ccc23)cc1 | 20 nM | 7 nM | 7 nM | – | – | – | – | – | – | – | – |
| O=C(O)c1cc(-c2ccc(C(O)C(F)(F)F)cc2)c2ccc(-c3ccc(C(F)(F)F)cc3)cc2c1 (stereo not drawn) | 13 nM | 5 nM | 14 nM | – | – | – | – | – | – | – | – |
| O=C(O)c1cc(-c2ccc([C@@H](O)C(F)(F)F)cc2)c2ccc(-c3ccc(C(F)(F)F)cc3)cc2c1 | 4 nM | 1 nM | 10 nM | – | – | – | – | – | – | – | – |
| O=C(O)c1cc(-c2ccc([C@H](O)C(F)(F)F)cc2)c2ccc(-c3ccc(C(F)(F)F)cc3)cc2c1 | 51 nM | 11 nM | 21 nM | – | – | – | – | – | – | – | – |
| O=C(O)c1cc(-c2ccc([C@@H](O)C(F)F)cc2)c2ccc(-c3ccc(C(F)(F)F)cc3)cc2c1 | 8 nM | 1 nM | 4 nM | 39% | 67% | 1.6 mL/min/kg | 3 h | 113 µM | – | – | – |
